Tests used:
[1] = Plasma pharmacokinetics of total flavanones; assay type: in vivo, human; settings: fruit or juice
Summary of the method: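 Randomised cross-over in twenty volunteers on a flavonoid-avoidance diet, given single orange juice (300 g) or fruit portions. Drinking withheld 1·5 h and eating 4 h. Heparinised blood taken at 15, 30, 45 min and 1–48 h, centrifuged, and ascorbate added (final 1 mM). Plasma (pH 5·0) hydrolysed with β-glucuronidase and sulfatase for 2 h at 37°C. Total naringenin and hesperetin measured by C18 SPE and reversed-phase HPLC.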

[2] = cited from earlier work
[3] = cited from earlier work; remark: listed apart in the source
[4] = assay type: in vivo, human; settings: orange juice, n 129, linear model
Summary of the method: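 Extended cohort of 129 subjects given a single 300 g orange juice dose. Urine collected as 24 h fractions: the day before, then for 48 h after, into bottles holding 1 g ascorbic acid. Volumes recorded. Urine (pH 5·0) hydrolysed with β-glucuronidase (10 000 units) and sulfatase (1000 units) for 2 h at 37°C, with galangin as internal standard. Measured by C18 SPE and HPLC, expressed as % of flavanone dose.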

| time of major peak in plasma profile [1] | decrease in urinary excretion between the ages of 20 and 80 years [4] | SMILES | time to peak plasma concentration [2] | mean urinary yield [3] |
| --- | --- | --- | --- | --- |
| about 6 h |  | O=C1C[C@@H](c2ccc(O)cc2)Oc2cc(O)cc(O)c21 [naringenin] |  |  |
|  |  | COc1ccc([C@@H]2CC(=O)c3c(O)cc(O[C@@H]4O[C@H](CO[C@@H]5O[C@@H](C)[C@H](O)[C@@H](O)[C@H]5O)[C@@H](O)[C@H](O)[C@H]4O)cc3O2)cc1O [hesperidin, 7-O-rutinoside of hesperetin] | about 6 h | > 8% |
|  |  | C[C@@H]1O[C@@H](O[C@H]2[C@H](Oc3cc(O)c4c(c3)O[C@H](c3ccc(O)cc3)CC4=O)O[C@H](CO)[C@@H](O)[C@@H]2O)[C@H](O)[C@H](O)[C@H]1O [naringin] | about 6 h | > 8% |
| about 6 h | 4% | COc1ccc([C@@H]2CC(=O)c3c(O)cc(O)cc3O2)cc1O [hesperetin] |  |  |
|  |  | OC[C@H]1O[C@@H](Oc2cc3c(O)cc(O)cc3[o+]c2-c2ccc(O)cc2)[C@H](O)[C@@H](O)[C@@H]1O [pelargondin-3-glucoside] | about 1 h |  |
|  |  | C[C@@H]1O[C@@H](OC[C@H]2O[C@@H](Oc3c(-c4ccc(O)c(O)c4)oc4cc(O)cc(O)c4c3=O)[C@H](O)[C@@H](O)[C@@H]2O)[C@H](O)[C@H](O)[C@H]1O [rutin, quercetin rutinoside] | about 6 h |  |

— publication PMC3508427 (The British journal of nutrition, 2009)
